Most compounds without a hit are left out; they make up all but 4.7% or so of the library.
MPTP inh – inhibitors of mitochondrial permeability transition pore; isolated mouse mitochondria, Ca2+ swelling absorbance, 30 min; AID 602449; inhibition, % at 10 µM; 360,000 tested, 1.4% active;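 active = inhibition of 50% or more, scaled per plate between neutral and stimulator controls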;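 also: 0% = DMSO wells given calcium and 100% = 1 mM EGTA wells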
ADAM10 inh – inhibitors of human ADAM10 | O14672 | recombinant ADAM10, EDANS/DABCYL FRET peptide cleavage, 3 h | inhibition, % at 7 µM | 370,000 tested, 0.62% active;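 active = inhibition above a per-campaign cutoff equal to the mean of compounds falling between control-based bounds plus 3 SD, cut at about 20% in these data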;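 also: 0% = DMSO wells while the 100% control is not disclosed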
Target sequence (O14672 214-748 limits assumed): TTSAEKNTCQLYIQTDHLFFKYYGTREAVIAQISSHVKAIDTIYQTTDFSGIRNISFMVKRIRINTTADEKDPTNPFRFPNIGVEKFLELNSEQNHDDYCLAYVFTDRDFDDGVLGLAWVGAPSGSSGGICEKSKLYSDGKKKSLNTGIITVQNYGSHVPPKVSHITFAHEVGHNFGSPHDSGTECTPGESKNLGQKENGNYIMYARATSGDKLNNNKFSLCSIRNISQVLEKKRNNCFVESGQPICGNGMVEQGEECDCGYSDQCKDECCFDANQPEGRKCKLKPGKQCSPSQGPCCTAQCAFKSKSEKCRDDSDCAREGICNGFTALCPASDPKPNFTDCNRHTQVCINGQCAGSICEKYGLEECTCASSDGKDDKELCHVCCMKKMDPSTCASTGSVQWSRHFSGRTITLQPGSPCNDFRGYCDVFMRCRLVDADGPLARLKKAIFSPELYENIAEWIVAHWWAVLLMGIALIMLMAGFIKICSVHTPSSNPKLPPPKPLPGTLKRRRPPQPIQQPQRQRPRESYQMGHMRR
MT1-MMP act inh – inhibitors of human MT1-MMP activation | 360,000 tested, 0.061% active | HT1080 RFP-PRO-GFP cells, GFP/RFP ratio fluorescence, overnight; percent of plate control window, DMSO zero | GFP/RFP ratio change, % at 20 µM;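 active = GFP/RFP ratio change of at least 30% with cell ATP level not reduced by more than half and red fluorescence within 50% of control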
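Compound: 20 µM single dose, 1% DMSO / System: HT1080 RFP-PRO-GFP cells / Controls: DMSO and RFP-L50D-GFP cell wells / Read-out basis: GFP/RFP fluorescence ratio / Schedule: overnight compound exposure at 37 °C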
NR3A LBD binder – modulates the human NR3A ligand-binding domain. NR3A LBD differential scanning fluorimetry, Tm shift; 0% = protein alone, 100% = glycine-bound protein. Tm shift relative to glycine control, % at 25 µM. 340,000 tested, 2.5% active. AID 1259313;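 active = melting temperature shift of at least 10% of the positive control shift, at one fixed dose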
ADAM17 inh – ADAM17 inhibition, QFRET primary screen. P78536. recombinant ADAM17, EDANS/DABCYL FRET peptide cleavage. inhibition, % at 6.95 µM. 370,000 tested, 0.83% active. AID 720648;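 active = inhibition above the mean of compounds lying between control limits plus 3 SD, set per campaign, cut at about 8.5% in these data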;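 also: 0% = DMSO-only wells as the low control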
SKN-1 block – blocks SKN-1 activity in C. elegans | C. elegans VP596 Pgst-4::GFP/RFP ratio, acrylamide-induced, 24 h | inhibition, % at 21.8 µM | 360,000 tested, 0.49% active | AID 624304;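 active = interference check ratio from 0.5 to 1.5 plus GFP to RFP signal ratio inhibition reaching or exceeding a fixed threshold, cut at about 30% in these data, passing the limit was not always enough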
Rh123 counter – mitochondrial membrane potential, counter-screen; shares compounds with MPTP inh; isolated mitochondria, Rhodamine 123 fluorescence; inhibition, % at 10 µM; 5,000 tested, 78% active; in the data active = inhibition above about 22%;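 also: 0% = DMSO vehicle and 100% = positive control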
* marks the source's active call; other numbers are inactive results; / = not tested or not shown.

SMILES	MPTP inh	ADAM10 inh	MT1-MMP act inh	NR3A LBD binder	ADAM17 inh	SKN-1 block	Rh123 counter
CCOC(=O)c1ccc(NC(=S)NCCC2=CCCCC2)cc1	77*	12	4	13*	7	10	86*
O=C(c1ccccc1)c1cnc[nH]1	1	-9	-1	-1	-4	8	/
CCOC(=O)C1=C(O)c2ccccc2C(=O)/C1=C\c1ccc(CC)cc1	67*	/	-42	-8	/	52	77*
S=C(NCc1ccccc1)Nc1ccc(Oc2ccccc2)cc1	86*	10	1	12*	3	2	87*
O=[N+]([O-])c1ccc(/C=N/Nc2ccc3ccccc3c2)o1	79*	6	-30	21*	3	12	32*
O=C1CCCCN1CCC(=O)N1CCCC(N2CCN(c3cccc(Cl)c3)CC2)C1 (configuration not stated)	0	-8	3	2	2	2	/
O=C(CSCc1ccc(Cl)cc1)Nc1cc([N+](=O)[O-])ccc1O	99*	-5	6	0	1	-3	88*
O=C(Nc1ccc(F)cc1F)Nc1csc2ccccc12	83*	3	3	15*	3	-8	85*
CCCCNS(=O)(=O)c1ccc(S(=O)(=O)NCc2ccncc2)cc1	80*	-4	9	2	-2	-3	70*
C=CCN(c1ccc(C(=O)OC)cc1)S(=O)(=O)c1ccccc1	0	-5	2	-3	0	6	/
Cc1cccc2[nH]c3c(N4CC=C(c5ccc(F)cc5)CC4)ncnc3c12	66*	-72	-6	-4	-30	-12	62*
CC(C)N(CCO)Cc1nc(C(c2ccccc2)c2ccccc2)no1	0	-10	-2	-1	-5	0	/
COc1ccccc1NS(=O)(=O)c1cccc(NC(=O)Nc2ccccc2)c1	82*	20	-2	22*	5	6	86*
CCOC(=O)Cc1csc(NC(=O)Nc2ccc(Cl)cc2)n1	74*	4	-3	-7	3	-2	77*
COc1cccc2cc(C(=O)NC3CC(C)(C)NC(C)(C)C3)c(=O)oc12	/	/	/	2	/	/	/
O=C(/C=C/c1cc([N+](=O)[O-])ccc1OC(F)F)Nc1cccc(OC(F)F)c1	99*	6	3	13*	3	7	72*
CC(CC(=O)Nc1ccc(Cl)c([N+](=O)[O-])c1)c1ccccc1 (configuration not stated)	105*	8	-3	0	2	1	90*
Oc1ccc(Cl)cc1C1=NNC(c2cccs2)C1 (configuration not stated)	5	-83	-17	-1	-28	19	/
COCC(=O)Nc1ncc(S(=O)(=O)c2ccc([N+](=O)[O-])cc2)s1	-1	-2	3	0	-5	-4	/
Cc1ccc(C)c(OCC(=O)NCC2COc3ccccc3O2)c1 (configuration not stated)	-1	-3	0	2	-2	3	/
N#C/C(=C(/O)c1ccc([N+](=O)[O-])s1)c1nc2ccccc2[nH]1	85*	-11	-9	-1	-10	14	81*
O=C(Nc1ccc(Cl)cc1)Nc1nnc(Cc2ccc([N+](=O)[O-])cc2)s1	83*	-4	0	0	-2	2	63*
Cc1ccc(C(C)C)c(OCCNC(=O)c2ccccc2O)c1	88*	-9	-6	0	-3	-4	83*
COc1cc2nc(NC(=O)c3ccc(Cl)cc3)[nH]c(=O)c2cc1OC	-4	-4	5	1	-4	15	/
COc1ccc(Nc2nc3ccccc3c(=O)s2)c(OC)c1	-4	4	3	0	-2	10	/
SMILES	MPTP inh	ADAM10 inh	MT1-MMP act inh	NR3A LBD binder	ADAM17 inh	SKN-1 block	Rh123 counter
CCn1c(SCC(=O)Nc2nc(-c3ccc(C)cc3)cs2)nnc1-c1ccccc1	10	0	-2	2	1	-4	/
Cc1nn(-c2cccc(Cl)c2)c2nc(C(F)(F)F)[nH]c(=O)c12	98*	-5	-2	0	-2	12	53*
Cc1ccc(C(=O)Nc2cccc([N+](=O)[O-])c2)cc1S(=O)(=O)Nc1cccc(C(=O)O)c1	-1	-5	-3	8	0	4	/
CN(C)CCCN(C(=O)c1ccc2c(c1)CCCC2)c1nc2ccc(Cl)cc2s1	90*	17	-15	11*	8.7*	-5	-8
Cc1cc(/C=C(\C#N)C(=O)Nc2ccccc2F)c(C)[nH]1	-4	-72	4	1	-28	18	/
COc1ccccc1Oc1ccc2c(c1)C(=O)N(c1cccc3ncccc13)C2=O	96*	7	0	3	-1	2	112*
CCc1ccc(OCC(=O)Nc2ccncc2)c(Br)c1	79*	-2	-1	-1	-2	29	80*
CCN(CC)c1ccc2c(-c3ccc(S(=O)(=O)O)cc3S(=O)(=O)[O-])c3ccc(=[N+](CC)CC)cc-3oc2c1	64*	/	-43	-437	/	66	1
C[n+]1cccc(/C=N/Nc2nc(Cl)c(C#N)c(Cl)c2Cl)c1	65*	5	-94	0	-4	7	64*
COc1ccc(S(=O)(=O)NCC2CCCN(Cc3ccc(O)cc3)C2)cc1 (configuration not stated)	-2	0	3	1	-2	8	/
Cc1ccc(OCC(=O)N2N=C(C(F)(F)F)CC2(O)C(C)(C)C)cc1C (configuration not stated)	79*	-5	6	0	3	0	65*
Cc1cc(OCc2cc(C(=O)N3CCC(Oc4cccnc4)CC3)no2)cc(C)c1Cl	69*	13	-4	-13	-3	0	102*
O=C(CN1CCN(CC(=O)Nc2ccc(Cl)cc2)CC1)Nc1ccc(F)cc1	1	11	6	0	2	0	/
Cc1ccc(C(=O)Oc2cccc(-n3cnnn3)c2)cc1	0	-3	-2	-4	-1	0	/
CC(NC(=O)c1cc(COc2ccc3ncccc3c2)on1)c1ccc(F)cc1 (configuration not stated)	94*	8	12	-1	6	-16	86*
Cn1nc(-c2ccc(Cl)cc2)c2cc(C(=O)NCCCN3CCOCC3)sc21	74*	/	7	0	/	9	-12
N#Cc1cccc(NC(=O)COC(=O)c2cc(S(=O)(=O)Nc3ccccc3Cl)ccc2O)c1	58*	-36	6	18*	-8	18	86*
O=C(NNC(=O)c1cccs1)Nc1cccc(Cl)c1	1	1	0	1	-2	5	/
O=C(c1ccc2c(=O)n(C3CCCC3)c(=S)[nH]c2c1)N1CCCCCC1	89*	-1	-5	-5	0	1	79*

Screens deposited in PubChem BioAssay by several laboratories.
